The values below come from ChEMBL document CHEMBL1124862 (J Med Chem, 1990).

For assay [1], the target named is T1, 5-hydroxytryptamine receptor 1A (Rattus norvegicus, UniProt P19327).
T1 sequence (P19327 whole entry): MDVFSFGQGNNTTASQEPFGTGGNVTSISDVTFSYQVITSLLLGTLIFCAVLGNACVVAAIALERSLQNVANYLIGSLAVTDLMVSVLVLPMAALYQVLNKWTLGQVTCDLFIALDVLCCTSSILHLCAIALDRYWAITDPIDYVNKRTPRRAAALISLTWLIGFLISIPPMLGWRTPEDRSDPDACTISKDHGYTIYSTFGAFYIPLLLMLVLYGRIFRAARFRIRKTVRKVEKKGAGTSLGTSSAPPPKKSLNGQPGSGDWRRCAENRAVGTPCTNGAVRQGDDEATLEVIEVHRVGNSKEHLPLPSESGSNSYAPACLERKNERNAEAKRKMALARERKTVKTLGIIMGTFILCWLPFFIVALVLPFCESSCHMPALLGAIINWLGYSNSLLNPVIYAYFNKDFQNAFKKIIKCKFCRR
Nature of the assay: Displacement of [3H]8-OH-DPAT from rat cortex 5-hydroxytryptamine 1A receptor.

Assay [2] addresses T2, 5-hydroxytryptamine receptor 1B (Rattus norvegicus, UniProt P28564). The assay can be described thus: Inhibitory activity against 5-hydroxytryptamine 1B receptor of rat cortex using [3H]5-HT. The method, boiled down: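 Competition binding in rat cortex membranes, using the radioligand named in each line at a concentration of approximately its K_D.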
The target of assay [3] is Serotonin 2 (5-HT2) receptor (Rattus norvegicus, UniProt P30994+P08909+P14842). Nature of the assay: Compound was evaluated for its inhibitory activity against 5-hydroxytryptamine 2 receptor of rat anterior cortex using [3H]ketanserin as the radioligand.
Assay [4] addresses T2, 5-hydroxytryptamine receptor 1B. The assay can be described thus: Inhibitory activity against 5-hydroxytryptamine 1B receptor of rat cortex using [3H]5-HT as the radioligand.
Assay [5] has as its target 5-HT1A receptor (Cavia porcellus, UniProt A0A286Y074). The assay can be described thus: Inhibition of Forskolin-stimulated adenylate cyclase activity against 5-hydroxytryptamine 1A receptor of guinea pig hippocampus. The class given is functional, tissue-based. The method, boiled down:
(§1)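 Washed membranes came from guinea pig hippocampus, rat substantia nigra or guinea pig substantia nigra. They were incubated at 30 °C with [α-³²P]ATP, 3 μM forskolin and varying agonist concentrations. The reaction was stopped with 3% SDS. [³²P]cAMP was isolated by two-column chromatography and counted by scintillation, in pmol/mg protein/min. Points were run in triplicate, and EC50 came from at least three experiments.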

The species named for assay [6] is Rattus norvegicus. Nature of the assay: Effect of direct injection into the PVN (paraventricular medial hypothalamus) of rats on feeding behavior and the inhibition of food intake. The assay is classed as functional. The method, boiled down: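 Seven days later they were food-deprived for 24 h with water available. Each rat received a PVN infusion at 1 μL/min of test agent (16 μg) or 5-HT (32 μg) in 0.9% NaCl, or vehicle. Food eaten over 30 min was weighed. Groups were compared by two-tailed t test, and rats with misplaced cannulae were excluded after histology.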

The target of assay [7] is T2, 5-hydroxytryptamine receptor 1B. The assay can be described thus: Inhibition of Forskolin-stimulated adenylate cyclase activity against 5-hydroxytryptamine 1B receptor of rat substantia nigra. The class given is functional. The method, boiled down:
as §1

In assay [8] the target is 5-hydroxytryptamine receptor 1D (Cavia porcellus, UniProt Q60484). The assay can be described thus: Inhibition of Forskolin-stimulated adenylate cyclase activity against 5-hydroxytryptamine 1D receptor of guinea pig substantia nigra. An outline of the steps:
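Washed membranes from freshly dissected guinea pig substantia nigra, incubated at 30 °C with [α-³²P]ATP plus 3 μM forskolin and varying agonist concentrations. Reaction stopped with 3% SDS. [³²P]cAMP separated from [³²P]ATP on two columns and counted by liquid scintillation, as pmol/mg protein/min. EC50 from at least three experiments, each in triplicate.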

Each structure is given as a SMILES string. Bounds are passed on as bounds.

T2 sequence (P28564 whole entry): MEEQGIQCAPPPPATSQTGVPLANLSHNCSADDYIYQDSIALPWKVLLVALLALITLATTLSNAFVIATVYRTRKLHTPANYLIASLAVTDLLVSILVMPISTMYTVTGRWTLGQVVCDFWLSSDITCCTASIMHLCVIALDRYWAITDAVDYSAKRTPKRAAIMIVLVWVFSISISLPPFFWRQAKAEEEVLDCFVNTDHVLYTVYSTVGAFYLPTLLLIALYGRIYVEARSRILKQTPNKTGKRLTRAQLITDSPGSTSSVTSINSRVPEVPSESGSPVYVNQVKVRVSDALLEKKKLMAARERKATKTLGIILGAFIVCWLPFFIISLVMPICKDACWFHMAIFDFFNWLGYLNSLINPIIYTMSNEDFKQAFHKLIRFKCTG
5-hydroxytryptamine receptor 1D, sequence (Q60484 whole entry): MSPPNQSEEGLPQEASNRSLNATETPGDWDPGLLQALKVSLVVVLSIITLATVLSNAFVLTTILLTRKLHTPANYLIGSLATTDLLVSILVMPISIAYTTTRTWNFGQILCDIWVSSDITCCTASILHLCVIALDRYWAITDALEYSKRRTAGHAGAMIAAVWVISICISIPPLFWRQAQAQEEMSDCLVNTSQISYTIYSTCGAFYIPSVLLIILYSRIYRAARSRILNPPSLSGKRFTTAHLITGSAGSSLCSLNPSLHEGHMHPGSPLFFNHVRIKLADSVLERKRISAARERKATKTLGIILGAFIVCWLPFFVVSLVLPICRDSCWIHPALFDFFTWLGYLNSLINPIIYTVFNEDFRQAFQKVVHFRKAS

Take `Oc1ccc2[nH]cc(C3=CCNCC3)c2c1`: the IC50 stood at 30 nM in assay [1] and 1.2 nM in assay [2].

For the compound `N#Cc1ccc2[nH]cc(C3=CCNCC3)c2c1`, the IC50 in assay [1] came to 32 nM; in assay [2] it was 0.8 nM.

Consider `Fc1ccc2[nH]cc(C3=CCNCC3)c2c1`, for which the IC50 in assay [1] amounted to 65 nM; in assay [2], 1.9 nM.

For `CN1CCN(c2nc3cc(C(F)(F)F)ccc3n3cccc23)CC1`, the IC50 in assay [1] stood at 19 nM; in assay [3], 6800 nM; in assay [2], 150 nM.

Regarding `FC(F)(F)c1cccc(N2CCNCC2)c1`, the IC50 in assay [1] came to 290 nM; in assay [3], 570 nM; in assay [2] it was 27 nM.

For the compound `Brc1ccc2[nH]cc(C3=CCNCC3)c2c1`, the IC50 in assay [1] was found to be 13 nM; in assay [2] it was 3.2 nM.

As for `C1=C(c2c[nH]c3ccccc23)CCNC1`, the half-maximal inhibitory concentration (IC50) in assay [1] is 140 nM; in assay [4], 3.7 nM.

Take `FC(F)(F)c1ccc2c(c1)nc(N1CCNCC1)c1cccn12`: the figures for the IC50 in assay [1], in assay [3] and in assay [2] were 37 nM, over 10000 nM and 21 nM, respectively.

On to `Clc1ccc2[nH]cc(C3=CCNCC3)c2c1`, for which the IC50 turned out to be 26 nM in assay [1] and 3.3 nM in assay [2].

Turning to `O=[N+]([O-])c1ccc2[nH]cc(C3=CCNCC3)c2c1`, the IC50 in assay [1] turned out to be 36 nM; in assay [2], 3.5 nM.

For `Oc1ccc2[nH]cc(C3=CCNCC3)c2n1`, the EC50 in assay [5] was over 10000 nM; in assay [7], 56 nM. Further, the IC50 in assay [1] is 3000 nM; in assay [3], over 10000 nM; in assay [2], 15 nM. The compound further had a g/30min in assay [6] of 0.12.

Turning to `COc1ccc2[nH]cc(C3=CCNCC3)c2c1` [RU-24969], half-maximal inhibition in assay [2] (IC50) was put at 2 nM.

Regarding `NCCc1c[nH]c2ccc(O)cc12` [SEROTONIN], in assay [8], it took 16 nM to reach a half-maximal effect (EC50). Further, the g/30min in assay [6] was 1.15.
